A short description of series [1]: Metabolic stability in human serum assessed as full length product remaining after 10 mins by HPLC. The class given is ADME, cell-free. To be noted: read-out: Stability. Put shortly: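 About 0.5 A260 units compound in 1% human serum in PBS, 37 °C; aliquot taken at 10 min, analysed by anion-exchange HPLC for percent intact full-length product.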
Series [2] concerns the target T1, Toll-like receptor 8 (Homo sapiens) (UniProt Q9NR97).
T1 sequence (whole entry): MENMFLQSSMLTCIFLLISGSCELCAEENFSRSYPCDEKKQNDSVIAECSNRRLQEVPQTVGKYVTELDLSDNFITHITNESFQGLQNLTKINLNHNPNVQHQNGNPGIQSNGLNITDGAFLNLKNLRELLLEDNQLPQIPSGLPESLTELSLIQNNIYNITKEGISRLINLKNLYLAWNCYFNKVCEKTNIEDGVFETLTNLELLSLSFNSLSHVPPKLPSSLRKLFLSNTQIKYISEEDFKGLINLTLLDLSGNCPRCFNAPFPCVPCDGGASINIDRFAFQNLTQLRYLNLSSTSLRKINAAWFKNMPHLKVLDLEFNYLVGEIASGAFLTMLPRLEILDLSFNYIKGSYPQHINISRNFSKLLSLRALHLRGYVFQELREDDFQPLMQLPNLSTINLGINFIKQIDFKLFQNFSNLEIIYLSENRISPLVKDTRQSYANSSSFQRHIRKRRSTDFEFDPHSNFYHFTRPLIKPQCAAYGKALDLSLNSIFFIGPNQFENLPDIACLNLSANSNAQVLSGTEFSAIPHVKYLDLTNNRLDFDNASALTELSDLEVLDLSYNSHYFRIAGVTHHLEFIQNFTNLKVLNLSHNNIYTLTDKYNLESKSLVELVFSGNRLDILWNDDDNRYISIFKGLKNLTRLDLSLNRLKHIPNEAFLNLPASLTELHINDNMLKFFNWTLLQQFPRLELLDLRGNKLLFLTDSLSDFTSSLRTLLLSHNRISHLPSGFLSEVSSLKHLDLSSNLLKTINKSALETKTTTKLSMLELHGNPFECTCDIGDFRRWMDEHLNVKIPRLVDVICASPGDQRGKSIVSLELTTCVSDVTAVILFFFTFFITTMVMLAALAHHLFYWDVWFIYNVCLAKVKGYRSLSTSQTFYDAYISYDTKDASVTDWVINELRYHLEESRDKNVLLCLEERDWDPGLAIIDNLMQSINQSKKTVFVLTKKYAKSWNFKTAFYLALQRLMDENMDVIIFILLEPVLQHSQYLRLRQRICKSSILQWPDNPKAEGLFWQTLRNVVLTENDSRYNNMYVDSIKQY
Put plainly: Activation of human TLR8 expressed in HEK293XL assessed as fold induction of NF-kappaB activity at 50 ug/ml after 18 hrs by reporter gene assay relative to control. A digest of the protocol: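 HEK293 cells stably expressing human TLR7 or TLR8, transiently transfected with SEAP reporter plasmid; medium replaced, SIMRA compounds added, 18 h incubation. Supernatant SEAP measured by QuantiBlue; expressed as fold increase in NF-κB activity over PBS control. Tabulated data at 50 μg/mL, representative of three independent experiments.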
Background: A reporter such as luciferase makes a cellular process visible.

The species entered for a further series is Homo sapiens. The series can be described thus: Ratio of human TLR7 activity to human TLR8 activity. A digest of the protocol: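 TLR7/TLR8 ratio computed from fold NF-κB (SEAP reporter) activation in HEK293 cells stably expressing human TLR7 versus TLR8, compounds at 50 μg/mL, 18 h exposure; representative of three independent experiments.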
Series [3] concerns the target Toll-like receptor 3 (Homo sapiens) (UniProt O15455). The series can be described thus: Activation of human TLR3 expressed in HEK293 assessed as induction of NF-kappaB activity reporter gene assay. The class given is cell-based.

Activity calls are given as the source filed them. No cut-off for these calls is given here.

Data on three molecules can be found in ChEMBL document CHEMBL1154352, “Toll-like receptor 7 selective synthetic oligoribonucleotide agonists: synthesis and structure-activity relationship studies” (J Med Chem, 2009).

Chain of Toll-like receptor 3 (Homo sapiens) (O15455 whole entry): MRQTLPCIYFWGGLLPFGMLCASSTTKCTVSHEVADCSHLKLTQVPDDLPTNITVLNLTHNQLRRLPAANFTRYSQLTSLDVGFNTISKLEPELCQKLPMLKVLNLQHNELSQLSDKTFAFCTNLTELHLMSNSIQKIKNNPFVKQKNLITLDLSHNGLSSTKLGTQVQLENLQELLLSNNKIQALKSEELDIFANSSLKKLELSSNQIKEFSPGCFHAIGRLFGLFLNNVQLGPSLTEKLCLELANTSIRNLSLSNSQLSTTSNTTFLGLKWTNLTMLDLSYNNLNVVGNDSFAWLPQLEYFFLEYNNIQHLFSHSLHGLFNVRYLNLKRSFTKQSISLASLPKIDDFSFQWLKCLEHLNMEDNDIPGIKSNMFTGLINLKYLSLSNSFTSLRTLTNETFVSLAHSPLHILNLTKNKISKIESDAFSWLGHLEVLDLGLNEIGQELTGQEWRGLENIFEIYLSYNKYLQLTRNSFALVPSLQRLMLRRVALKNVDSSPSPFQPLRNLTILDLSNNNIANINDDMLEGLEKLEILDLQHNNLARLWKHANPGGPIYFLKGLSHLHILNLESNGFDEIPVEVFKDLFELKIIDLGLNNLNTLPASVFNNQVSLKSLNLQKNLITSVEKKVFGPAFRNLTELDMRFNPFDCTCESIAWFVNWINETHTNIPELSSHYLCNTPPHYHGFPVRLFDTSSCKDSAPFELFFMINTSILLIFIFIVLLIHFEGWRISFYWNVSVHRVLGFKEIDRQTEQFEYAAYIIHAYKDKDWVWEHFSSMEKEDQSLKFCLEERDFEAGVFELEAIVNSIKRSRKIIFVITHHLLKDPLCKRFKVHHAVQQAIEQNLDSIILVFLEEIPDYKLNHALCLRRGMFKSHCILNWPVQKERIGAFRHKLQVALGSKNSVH

`Nc1ccn([C@@H]2O[C@H](COP(=O)(S)O[C@H]3[C@@H](O)[C@H](n4cnc5c(N)ncnc54)O[C@@H]3COP(=O)(S)O[C@H]3[C@@H](O)[C@H](n4ccc5c(=O)[nH]c(N)nc54)O[C@@H]3COP(=O)(S)O[C@H]3[C@@H](O)[C@H](n4ccc(=O)[nH]c4=O)O[C@@H]3COP(=O)(S)O[C@H]3[C@@H](O)[C@H](n4ccc(=O)[nH]c4=O)O[C@@H]3COP(=O)(S)O[C@H]3[C@@H](O)[C@H](n4cnc5c(N)ncnc54)O[C@@H]3COP(=O)(S)O[C@H]3[C@@H](O)[C@H](n4cnc5c(N)ncnc54)O[C@@H]3CO)[C@@H](OP(=O)(S)OC[C@H]3O[C@@H](n4ccc5c(=O)[nH]c(N)nc54)[C@H](O)[C@@H]3OP(=O)(S)OC[C@H]3O[C@@H](n4ccc(N)nc4=O)[C@H](O)[C@@H]3OP(=O)(S)OC[C@H]3O[C@@H](n4ccc(=O)[nH]c4=O)[C@H](O)[C@@H]3OP(=O)(S)OC[C@H]3O[C@@H](n4ccc5c(=O)[nH]c(N)nc54)[C@H](O)[C@@H]3OP(=O)(S)OCC(O)COP(=O)(S)O[C@H]3[C@@H](O)[C@H](n4ccc5c(=O)[nH]c(N)nc54)O[C@@H]3COP(=O)(S)O[C@H]3[C@@H](O)[C@H](n4ccc(=O)[nH]c4=O)O[C@@H]3COP(=O)(S)O[C@H]3[C@@H](O)[C@H](n4ccc(N)nc4=O)O[C@@H]3COP(=O)(S)O[C@H]3[C@@H](O)[C@H](n4ccc5c(=O)[nH]c(N)nc54)O[C@@H]3COP(=O)(S)O[C@H]3[C@@H](O)[C@H](n4ccc(N)nc4=O)O[C@@H]3COP(=O)(S)O[C@H]3[C@@H](O)[C@H](n4cnc5c(N)ncnc54)O[C@@H]3COP(=O)(S)O[C@H]3[C@@H](O)[C@H](n4ccc5c(=O)[nH]c(N)nc54)O[C@@H]3COP(=O)(S)O[C@H]3[C@@H](O)[C@H](n4ccc(=O)[nH]c4=O)O[C@@H]3COP(=O)(S)O[C@H]3[C@@H](O)[C@H](n4ccc(=O)[nH]c4=O)O[C@@H]3COP(=O)(S)O[C@H]3[C@@H](O)[C@H](n4cnc5c(N)ncnc54)O[C@@H]3COP(=O)(S)O[C@H]3[C@@H](O)[C@H](n4cnc5c(N)ncnc54)O[C@@H]3CO)[C@H]2O)c(=O)n1` (some centres not stated): the remaining at 10 min in series [1] was 82%. Also, the fold change (FC) in series [2] worked out at 0.2. For the same molecule, the Ratio in the series filed under Homo sapiens turned out to be 114. Also, the outcome in series [3] was inactive.

`Nc1ccn([C@@H]2O[C@H](COP(=O)(S)O[C@H]3[C@@H](O)[C@H](n4cnc5c(N)ncnc54)O[C@@H]3COP(=O)(S)O[C@H]3[C@@H](O)[C@H](n4cnc5c(N)ncnc54)O[C@@H]3CO)[C@@H](OP(=O)(S)OC[C@H]3O[C@@H](n4ccc(=O)[nH]c4=O)[C@H](O)[C@@H]3OP(=O)(S)OC[C@H]3O[C@@H](n4ccc5c(=O)[nH]c(N)nc54)[C@H](O)[C@@H]3OP(=O)(S)OC[C@H]3O[C@@H](n4ccc(N)nc4=O)[C@H](O)[C@@H]3OP(=O)(S)OC[C@H]3O[C@@H](n4ccc5c(=O)[nH]c(N)nc54)[C@H](O)[C@@H]3OP(=O)(S)OC[C@H]3O[C@@H](n4cnc5c(N)ncnc54)[C@H](O)[C@@H]3OP(=O)(S)OC[C@H]3O[C@@H](n4ccc(N)nc4=O)[C@H](O)[C@@H]3OP(=O)(S)OC[C@H]3O[C@@H](n4ccc(=O)[nH]c4=O)[C@H](O)[C@@H]3OP(=O)(S)OC[C@H]3O[C@@H](n4ccc(=O)[nH]c4=O)[C@H](O)[C@@H]3OP(=O)(S)OCC(O)COP(=O)(S)O[C@H]3[C@@H](O)[C@H](n4ccc(=O)[nH]c4=O)O[C@@H]3COP(=O)(S)O[C@H]3[C@@H](O)[C@H](n4ccc(=O)[nH]c4=O)O[C@@H]3COP(=O)(S)O[C@H]3[C@@H](O)[C@H](n4ccc(N)nc4=O)O[C@@H]3COP(=O)(S)O[C@H]3[C@@H](O)[C@H](n4cnc5c(N)ncnc54)O[C@@H]3COP(=O)(S)O[C@H]3[C@@H](O)[C@H](n4ccc5c(=O)[nH]c(N)nc54)O[C@@H]3COP(=O)(S)O[C@H]3[C@@H](O)[C@H](n4ccc(N)nc4=O)O[C@@H]3COP(=O)(S)O[C@H]3[C@@H](O)[C@H](n4ccc5c(=O)[nH]c(N)nc54)O[C@@H]3COP(=O)(S)O[C@H]3[C@@H](O)[C@H](n4ccc(=O)[nH]c4=O)O[C@@H]3COP(=O)(S)O[C@H]3[C@@H](O)[C@H](n4ccc(N)nc4=O)O[C@@H]3COP(=O)(S)O[C@H]3[C@@H](O)[C@H](n4cnc5c(N)ncnc54)O[C@@H]3COP(=O)(S)O[C@H]3[C@@H](O)[C@H](n4cnc5c(N)ncnc54)O[C@@H]3CO)[C@H]2O)c(=O)n1` (some centres not stated): the remaining at 10 min in series [1] was 83%. In addition, the fold change (FC) in series [2] amounted to 0.3. In the series listed under Homo sapiens, the Ratio is 21.7. In addition, in series [3], the outcome was inactive.

On to `Nc1ccn([C@@H]2O[C@H](COP(=O)(S)O[C@H]3[C@@H](O)[C@H](n4cnc5c(N)ncnc54)O[C@@H]3CO)[C@@H](OP(=O)(S)OC[C@H]3O[C@@H](n4ccc(=O)[nH]c4=O)[C@H](O)[C@@H]3OP(=O)(S)OC[C@H]3O[C@@H](n4ccc(=O)[nH]c4=O)[C@H](O)[C@@H]3OP(=O)(S)OC[C@H]3O[C@@H](n4ccc5c(=O)[nH]c(N)nc54)[C@H](O)[C@@H]3OP(=O)(S)OC[C@H]3O[C@@H](n4cnc5c(N)ncnc54)[C@H](O)[C@@H]3OP(=O)(S)OC[C@H]3O[C@@H](n4ccc(N)nc4=O)[C@H](O)[C@@H]3OP(=O)(S)OC[C@H]3O[C@@H](n4ccc(=O)[nH]c4=O)[C@H](O)[C@@H]3OP(=O)(S)OC[C@H]3O[C@@H](n4ccc(=O)[nH]c4=O)[C@H](O)[C@@H]3OP(=O)(S)OC[C@H]3O[C@@H](n4ccc5c(=O)[nH]c(N)nc54)[C@H](O)[C@@H]3OP(=O)(S)OC[C@H]3O[C@@H](n4cnc5c(N)ncnc54)[C@H](O)[C@@H]3OP(=O)(S)OCC(O)COP(=O)(S)O[C@H]3[C@@H](O)[C@H](n4cnc5c(N)ncnc54)O[C@@H]3COP(=O)(S)O[C@H]3[C@@H](O)[C@H](n4ccc5c(=O)[nH]c(N)nc54)O[C@@H]3COP(=O)(S)O[C@H]3[C@@H](O)[C@H](n4ccc(=O)[nH]c4=O)O[C@@H]3COP(=O)(S)O[C@H]3[C@@H](O)[C@H](n4ccc(=O)[nH]c4=O)O[C@@H]3COP(=O)(S)O[C@H]3[C@@H](O)[C@H](n4ccc(N)nc4=O)O[C@@H]3COP(=O)(S)O[C@H]3[C@@H](O)[C@H](n4cnc5c(N)ncnc54)O[C@@H]3COP(=O)(S)O[C@H]3[C@@H](O)[C@H](n4ccc5c(=O)[nH]c(N)nc54)O[C@@H]3COP(=O)(S)O[C@H]3[C@@H](O)[C@H](n4ccc(=O)[nH]c4=O)O[C@@H]3COP(=O)(S)O[C@H]3[C@@H](O)[C@H](n4ccc(=O)[nH]c4=O)O[C@@H]3COP(=O)(S)O[C@H]3[C@@H](O)[C@H](n4ccc(N)nc4=O)O[C@@H]3COP(=O)(S)O[C@H]3[C@@H](O)[C@H](n4cnc5c(N)ncnc54)O[C@@H]3CO)[C@H]2O)c(=O)n1` (some centres not stated), for which the remaining at 10 min in series [1] came to 87%. Moreover, in series [2], the fold change (FC) is 1.4. Also, the Ratio in the series filed under Homo sapiens amounted to 6.5. In addition, in series [3], the result was inactive.
